According to ChEMBL document CHEMBL1150864, “Antimalarial compounds from Rhaphidophora decursiva” (J Nat Prod, 2001):
Values after ≈ are worked out from the molar mass of the structure shown.

Experiments:
[1] = system: Plasmodium falciparum; assay: Antiplasmodial activity against chloroquine-sensitive Plasmodium falciparum D6 by [3H]hypoxanthine uptake; type: functional, organism-based
Summary of the method: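 P. falciparum D6 kept in type A+ human erythrocytes (RPMI-1640, NaHCO3, HEPES, hypoxanthine, 10% Albumax II) under 5% O2/5% CO2/90% N2 at 37 °C. Plated at 0.5-1% parasitemia, 1% hematocrit with serial dilutions from 4 mg/mL stock, triplicate; 24 h, then 0.5 μCi [3H]hypoxanthine for 18 h more. Scintillation counting; IC50 by nonlinear regression versus zero-drug controls.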

[2] = Cytotoxicity against human KB cells after 72 hrs; type: cell-based; settings: read-out: ED50
[3] = Selectivity index, ratio of ED50 for human KB cells to IC50 for chloroquine-sensitive Plasmodium falciparum D6; type: functional
[4] = system: Plasmodium falciparum; assay: Antiplasmodial activity against chloroquine-resistant Plasmodium falciparum W2 by [3H]hypoxanthine uptake; type: functional, organism-based
Summary of the method: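 P. falciparum W2 grown in type A+ human erythrocytes in RPMI-1640 with NaHCO3, HEPES, hypoxanthine and 10% Albumax II, 5% O2/5% CO2/90% N2, 37 °C. Samples from 4 mg/mL stock tested in triplicate at 0.5-1% parasitemia, 1% hematocrit. After 24 h, 0.5 μCi [3H]hypoxanthine added for 18 h more; IC50 by nonlinear regression, zero-drug controls as 100%.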

[5] = Selectivity index, ratio of ED50 for human KB cells to IC50 for chloroquine-resistant Plasmodium falciparum W2; type: functional

Molecule COc1cc([C@H]2OC[C@H]3[C@@H]2CO[C@@H]3c2cc(OC)c(O)c(OC)c2)ccc1O has an IC50 ([1]; D6, 42 h) of over 10 mg/L.

In the case of COc1cc([C@@H]2OC[C@@H]3[C@H]2CO[C@H]3c2cc(OC)c(O)c(OC)c2)cc(OC)c1O, the IC50 ([1]; D6, 42 h) is reported as over 10 mg/L.

Molecule CCCCNC(=O)c1ccccc1 has an IC50 ([1]; D6, 42 h) of over 10 mg/L.

COc1cc([C@H]2OC[C@@H]3C(=O)OC[C@@H]32)cc(OC)c1O gave an IC50 ([1]; D6, 42 h) of over 10 mg/L.

Molecule CC(=O)/C=C/[C@@]1(O)C(C)=CC(=O)CC1(C)C has an IC50 ([1]; D6, 42 h) of over 10 mg/L.

CCCCCC1(O)OC(=O)C(C)=C1C (stereo unspecified) showed an IC50 ([1]; D6, 42 h) of over 10 mg/L.

For C/C=C/c1cc(OC)c(O[C@H](C)[C@@H](O)c2cc(OC)c(OC)c(OC)c2)c(OC)c1 (relative stereo) [POLYSYPHORIN], the CC50 at 72 h [2] was 2 mg/L (≈ 4.78 µM), the IC50 ([1]; D6) was 0.404 mg/L (≈ 0.965 µM) and the “Selectivity Index” value [3] was 5. For the same molecule, the IC50 [4] was 0.368 mg/L (≈ 0.879 µM) and the “Selectivity Index” value [5] was 6.

COc1cc([C@@H]2OC[C@H]3[C@@H]2CO[C@H]3c2ccc(O)c(OC)c2)ccc1O [(-)-PINORESINOL] gave an IC50 ([1]; D6, 42 h) of over 10 mg/L.

With C[C@@H]1CC[C@H]2[C@@H](C)C(=O)O[C@@H]3O[C@@]4(C)CC[C@@H]1[C@]32OO4 [ARTEMISININ] the CC50 at 72 h [2] was over 20 mg/L, the “Selectivity Index” value [3] was over 10000 and the IC50 [4] was 0.002 mg/L (≈ 0.00708 µM). The “Selectivity Index” value [5] was over 10000.

With COc1cc([C@H]2O[C@@H](c3cc(OC)c(OC)c(OC)c3)[C@H](C)[C@H]2C)cc(OC)c1OC [EPIGRANDISIN] the CC50 at 72 h [2] was 16 mg/L (≈ 37 µM), the IC50 ([1]; D6) was over 10 mg/L and the “Selectivity Index” value [3] was under 2. The IC50 [4] was 3.34 mg/L (≈ 7.72 µM) and the “Selectivity Index” value [5] was 4.

With COc1cc([C@@H]2O[C@@H](c3cc(OC)c(OC)c(OC)c3)[C@H](C)[C@H]2C)cc(OC)c1OC [GRANDISIN] the CC50 at 72 h [2] was 14 mg/L (≈ 32.4 µM), the IC50 ([1]; D6) was 1.51 mg/L (≈ 3.49 µM) and the “Selectivity Index” value [3] was 7. For the same molecule, the IC50 [4] was 1.48 mg/L (≈ 3.43 µM) and the “Selectivity Index” value [5] was 8.

For C=C[C@H]1CN2CC[C@H]1C[C@H]2[C@H](O)c1ccnc2ccc(OC)cc12 [QUININE], the CC50 at 72 h [2] was over 20 mg/L, the IC50 ([1]; D6) was 0.009 mg/L (≈ 0.0277 µM) and the “Selectivity Index” value [3] was over 2000. The IC50 [4] was 0.041 mg/L (≈ 0.126 µM) and the “Selectivity Index” value [5] was over 490.

With COc1cc(O)cc2c1C(=O)OOC(C)CCCCC/C=C/2 (stereo unspecified) [RHAPHIDECURPEROXIN] the CC50 at 72 h [2] was 4 mg/L (≈ 13.1 µM), the IC50 ([1]; D6) was 0.54 mg/L (≈ 1.76 µM) and the “Selectivity Index” value [3] was 0.7. For the same molecule, the IC50 [4] was 0.42 mg/L (≈ 1.37 µM) and the “Selectivity Index” value [5] was 1.

For C=CCc1cc(OC)c(O[C@H](C)[C@@H](O)c2cc(OC)c(OC)c(OC)c2)c(OC)c1 [RHAPHIDECURSINOL B], the CC50 at 72 h [2] was 10 mg/L (≈ 23.9 µM), the IC50 ([1]; D6) was 5.37 mg/L (≈ 12.8 µM) and the “Selectivity Index” value [3] was 1. The IC50 [4] was 4.68 mg/L (≈ 11.2 µM) and the “Selectivity Index” value [5] was 2.
